According to ChEMBL document CHEMBL4130405, “Iridoid Glycosides from the Twigs of Sambucus williamsii var. coreana and Their Biological Activities” (J Nat Prod, 2017):
Each block holds one compound with its values, some of them ahead of it.

Experiments:
[1] = test system: A549; test: Cytotoxicity against human A549 cells after 48 hrs by SRB assay; assay type: functional, cell-based; settings: A549, 48 h
Method in brief: (§1)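 Cells from ATCC were seeded and left 24 h at 37 °C under 5% CO2. Attached cells were then exposed for 48 h to serial dilutions of 30, 10, 3, 1, 0.3 and 0.1 μM. Cells were fixed with cold 10% TCA at 4 °C for 1 h and stained with 0.4% SRB for 30 min at room temperature. Dye was solubilized in 10 mM Tris base (pH 10.5) and absorbance read at 520 nm. Etoposide served as positive control. IC50 is the mean ± SD of three independent experiments.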

[2] = test system: SK-OV-3; test: Cytotoxicity against human SKOV3 cells after 48 hrs by SRB assay; assay type: functional, cell-based; settings: SK-OV-3, 48 h; method in brief: as §1
[3] = test system: SK-MEL-2; test: Cytotoxicity against human SK-MEL-2 cells after 48 hrs by SRB assay; assay type: functional, cell-based; settings: SK-MEL-2, 48 h; method in brief: as §1
[4] = test system: BT-549; test: Cytotoxicity against human BT549 cells after 48 hrs by SRB assay; assay type: functional, cell-based; settings: BT-549, 48 h; method in brief: as §1
[5] = test system: BV-2; test: Antineuroinflammatory activity in mouse BV2 cells assessed as inhibition of LPS-induced nitric oxide production pretreated for 30 mins followed by LPS-stimulation after 24 hrs by Griess assay; assay type: functional, cell-based
Method in brief: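 BV-2 microglia were pretreated with compound for 30 min, then stimulated with LPS (100 ng/mL) for 24 h. Nitrite in the supernatant was mixed with an equal volume of Griess reagent (1% sulfanilamide, 0.1% naphthylethylenediamine in 5% phosphoric acid) for 10 min and read at 570 nm. Values were quantified against a sodium nitrite standard curve. L-NMMA served as positive control. IC50 is the concentration giving 50% inhibition of NO production; three independent experiments.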

[6] = Cytotoxicity against mouse BV2 cells assessed as cell viability at 20 uM by MTT assay relative to control; assay type: cell-based, BV-2; settings: read-out: Activity
Method in brief: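 Viability of LPS-activated BV-2 cells was measured after 24 h treatment with 20 μM compound. Read-out was MTT, expressed as percent. Values are means ± SD of three independent experiments.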

[7] = test system: C6; test: Induction of NGF secretion in rat C6 cells at 20 uM after 24 hrs by ELISA relative to control; assay type: functional
Method in brief: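 C6 glioma cells were seeded at 1 × 10^5 cells/well in DMEM with 10% FBS. After 24 h, cells were exposed to 20 μM compound in DMEM with 2% FBS for 24 h. NGF secreted into the conditioned medium was measured by ELISA as percent of untreated control (100%). 6-Shogaol served as positive control. Data are mean ± SD of three independent experiments in triplicate.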

[8] = Cytotoxicity against rat C6 cells assessed as cell viability at 20 uM after 24 hrs by MTT assay relative to control; assay type: cell-based; settings: read-out: Activity
Method in brief: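 C6 glioma cells were kept in DMEM with 10% FBS and seeded at 1 × 10^5 cells/well. After 24 h, cells were treated with 20 μM compound in DMEM with 2% FBS for 24 h. MTT reagent was added for 1 h at 37 °C, formazan dissolved in DMSO and absorbance read at 570 nm. Results are percent, mean ± SD of three independent experiments.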

- IC50 [5]: 0.9 to 0.95 µM
Structure (SMILES): CC(C)CC(=O)O[C@@H]1OC=C(CO[C@@H]2O[C@H](CO)[C@@H](O)[C@H](O)[C@H]2OC(=O)/C=C\c2ccc(O)cc2)[C@H]2CC[C@](O)(CO)[C@@H]12
- IC50 [1]: > 10 µM
- IC50 [2]: > 10 µM
- IC50 [3]: 8.4 µM
- IC50 [4]: 8.7 µM
- viability at 20 µM [6]: 103%
- Activity [7]: 147%
- viability at 24 h, 20 µM [8]: 102%

- IC50 [5]: 1.2 to 1.22 µM
Structure (SMILES): CC(=O)OC[C@@]1(O)CC[C@@H]2C(CO[C@@H]3O[C@H](CO)[C@@H](O)[C@H](O)[C@H]3OC(=O)/C=C\c3ccc(O)cc3)=CO[C@@H](OC(=O)CC(C)C)[C@@H]21
- IC50 [1]: > 10 µM
- IC50 [2]: 7.5 µM
- IC50 [3]: 5.2 µM
- IC50 [4]: 4 µM
- viability at 20 µM [6]: 130%
- Activity [7]: 134.1%
- viability at 24 h, 20 µM [8]: 104%

- IC50 [5]: 110 µM
Structure (SMILES): C=C1[C@@H]2O[C@@H](OC)[C@@H]3[C@@H](O2)[C@@H](O)C[C@H]13
- IC50 [1]: > 10 µM
- IC50 [2]: > 10 µM
- IC50 [3]: > 10 µM
- IC50 [4]: > 10 µM
- viability at 20 µM [6]: 36%
- Activity [7]: 152.6%
- viability at 24 h, 20 µM [8]: 111%

- IC50 [5]: 94.2 µM
Structure (SMILES): C=C1[C@@H]2O[C@@H](OC)[C@@H]3[C@H](CC[C@H]13)O2
- IC50 [1]: > 10 µM
- IC50 [2]: > 10 µM
- IC50 [3]: > 10 µM
- IC50 [4]: > 10 µM
- viability at 20 µM [6]: 104%
- Activity [7]: 133.4%
- viability at 24 h, 20 µM [8]: 106%

- IC50 [5]: 45.5 µM
Structure (SMILES): CC(C)CC(=O)O[C@@H]1OC=C(CO[C@@H]2O[C@H](CO)[C@@H](O)[C@H](O)[C@H]2OC(=O)/C=C/c2ccc(O)cc2)[C@H]2CC[C@](O)(CO)[C@@H]12
- IC50 [1]: > 10 µM
- IC50 [2]: > 10 µM
- IC50 [3]: > 10 µM
- IC50 [4]: > 10 µM
- viability at 20 µM [6]: 102%
- Activity [7]: 130.4%
- viability at 24 h, 20 µM [8]: 115%

- IC50 [5]: 29.8 µM
Structure (SMILES): CC(=O)OC[C@@]1(O)CC[C@@H]2C(CO[C@@H]3O[C@H](CO)[C@@H](O)[C@H](O)[C@H]3OC(=O)/C=C/c3ccc(O)cc3)=CO[C@@H](OC(=O)CC(C)C)[C@@H]21
- IC50 [1]: > 10 µM
- IC50 [2]: > 10 µM
- IC50 [3]: > 10 µM
- IC50 [4]: > 10 µM
- viability at 20 µM [6]: 143%
- Activity [7]: 158.7%
- viability at 24 h, 20 µM [8]: 120%

- IC50 [5]: 1.25 to 1.3 µM
Structure (SMILES): CCC(C)C(=O)O[C@@H]1OC=C(CO[C@@H]2O[C@H](CO)[C@@H](O)[C@H](O)[C@H]2OC(=O)/C=C/c2ccc(O)cc2)[C@H]2CC[C@](O)(CO)[C@@H]12 (some centres not stated)
- IC50 [1]: 3.8 µM
- IC50 [2]: 1.9 µM
- IC50 [3]: 1.4 µM
- IC50 [4]: 1.3 µM
- viability at 20 µM [6]: 136%
- Activity [7]: 145.4%
- viability at 24 h, 20 µM [8]: 101%

- IC50 [5]: 112 µM
Structure (SMILES): CC(C)CC(=O)O[C@@H]1OC=C(CO[C@@H]2O[C@H](CO)[C@@H](O)[C@H](O)[C@H]2O)[C@H]2C[C@H](O)[C@](O)(CO)[C@@H]12
- IC50 [1]: > 10 µM
- IC50 [2]: > 10 µM
- IC50 [3]: > 10 µM
- IC50 [4]: > 10 µM
- viability at 20 µM [6]: 103%
- Activity [7]: 107.4%
- viability at 24 h, 20 µM [8]: 116%

Structure (SMILES): COc1cc([C@@H]2c3cc4c(cc3[C@@H](O[C@@H]3O[C@@H]5CO[C@@H](C)O[C@H]5[C@H](O)[C@H]3O)[C@H]3COC(=O)[C@H]23)OCO4)cc(OC)c1O [ETOPOSIDE]
- IC50 [1]: 1.1 µM
- IC50 [2]: 2.9 µM
- IC50 [3]: 0.2 µM
- IC50 [4]: 1 µM

Structure (SMILES): CCCCC/C=C/C(=O)CCc1ccc(O)c(OC)c1 [SHOGAOL]
- Activity [7]: 146.3%
- viability at 24 h, 20 µM [8]: 98.8%

- IC50 [5]: 13.2 µM
Structure (SMILES): CNC(=N)NCCC[C@H](N)C(=O)O [TILARGININE]
- viability at 20 µM [6]: 120%
